CHRM4 antagonist: CHRM4 antagonism in calcium assay; CHO-hM4 cells, ACh EC80, Fluo-8 calcium fluorescence; hit rate 0.73% among 360,000; inhibition, % at 3 µM;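 active = inhibition above its plate's cutoff, the mean inhibition of sample wells plus 3 SD, cut at about 27% in these data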;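 note: 0% = acetylcholine EC80 with DMSO and 100% = DMSO without agonist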
Target sequence (P08173 whole entry, looked up): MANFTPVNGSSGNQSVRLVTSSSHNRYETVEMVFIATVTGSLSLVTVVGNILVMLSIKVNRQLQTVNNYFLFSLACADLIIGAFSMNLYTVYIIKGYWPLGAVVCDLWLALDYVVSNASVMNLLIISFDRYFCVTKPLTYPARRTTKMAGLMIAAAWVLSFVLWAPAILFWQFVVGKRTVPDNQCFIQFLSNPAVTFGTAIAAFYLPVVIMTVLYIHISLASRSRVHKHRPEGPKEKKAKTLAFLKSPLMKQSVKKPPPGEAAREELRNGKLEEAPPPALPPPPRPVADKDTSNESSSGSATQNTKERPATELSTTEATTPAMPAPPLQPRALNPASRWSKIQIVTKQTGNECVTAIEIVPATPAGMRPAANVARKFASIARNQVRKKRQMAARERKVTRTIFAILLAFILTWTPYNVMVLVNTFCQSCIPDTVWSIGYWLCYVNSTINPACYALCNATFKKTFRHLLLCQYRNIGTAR
M4 ag: CHRM4 agonism in calcium assay; activation, % at 3 µM; hit rate 0.14% among 360,000; CHO-K1 hM4/Gqi5, Fluo-8 calcium fluorescence; vehicle 0%, full acetylcholine response 100%; P08173;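 active = activation above the run mean over all test wells plus 3 SD, cut at about 32% in these data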;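 note: peak over basal fluorescence ratio per well then scaled between controls; 0% = DMSO wells and 100% = acetylcholine at EC100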
CHRM5 antagonist: antagonists of human muscarinic M5 receptor (CHRM5); P08912; CHO-hM5 cells, Fluo-8 calcium fluorescence, ACh EC80; inhibition, % at 3 µM; hit rate 0.59% among 360,000; AID 624040;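 active = inhibition above a per-plate cutoff, the mean of that plate's test compounds plus 3 SD, cut at about 27% in these data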;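 note: 0% = acetylcholine EC80 with DMSO and 100% = DMSO without agonist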
CHRM5 PAM: CHRM5 positive allosteric modulation; P08912; CHO-K1 hM5, Fluo-8 calcium, ACh EC20 PAM; 0% = ACh EC20, 100% = ACh EC100; activation, % at 3 µM; hit rate 0.3% among 360,000; AID 624038;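 active = activation above the run cutoff, the mean activation of all test compounds plus 3 SD, cut at about 18% in these data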
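Replicates: One well per compound, no replicates | System: Human M5 receptor in CHO-K1 cells | Benchmarks: Low control EC20 acetylcholine (0%), high control EC100 acetylcholine (100%) | Probe or stimulus: Acetylcholine, EC20 level | Times: Fluo-8 loading 80 min at 37 °C plus 30 min room temperature | Signal: Intracellular calcium via Fluo-8 fluorescence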
CHRM4 PAM: potentiates acetylcholine response at human M4 receptor. P08173. CHO-K1 hM4/Gqi5, Fluo-8 calcium fluorescence, ACh EC20; 0% = ACh EC20, 100% = maximal ACh. activation, % at 3 µM. hit rate 0.4% among 360,000. AID 624126;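 active = activation above its plate's cutoff, the mean activation of sample wells plus 3 SD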
CHRM5 agonist: agonists of human muscarinic M5 receptor (CHRM5); CHO-K1 hM5 cells, Fluo-8 calcium fluorescence; 0% DMSO wells, 100% maximal acetylcholine response; activation, % at 3 µM; hit rate 0.19% among 360,000;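 active = activation above the run's mean over test compounds plus 3 SD, cut at about 23% in these data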;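 note: signal is peak over basal fluorescence ratio across the kinetic read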
* marks the source's active call; other numbers are inactive results. This is a sample that favours compounds with a hit; in the whole collection about 1.8% have one here.

For c1ccc(-c2ccc(OCCCNC3CCCC3)cc2)cc1 the results were CHRM4 antagonist 39.2*, M4 ag 29.5, CHRM5 antagonist 32.8*, CHRM5 PAM -16.5, CHRM4 PAM -21.6 and CHRM5 agonist 4.2.
N#C/C(=C/c1ccc(N2CCOCC2)o1)c1ccc(Br)cc1 was read as CHRM4 antagonist 36.2*, M4 ag 11.6, CHRM5 antagonist 19.1, CHRM5 PAM -9.9, CHRM4 PAM -13.7 and CHRM5 agonist 5.7.
Cc1ccc(/C=C2/Sc3ccc(C(=O)NCc4ccccn4)cc3NC2=O)cc1 was read as CHRM4 antagonist 10.7, M4 ag -0.1, CHRM5 antagonist -3.0, CHRM5 PAM -0.1, CHRM4 PAM -4.6 and CHRM5 agonist -2.0.
Screening O=C(O)c1cccc(Cn2c(Cl)c(/C=N/NC(=O)c3cccc(O)c3)sc2=O)c1 returned CHRM4 antagonist 33.1*, M4 ag 0.1, CHRM5 antagonist -15.9, CHRM5 PAM 5.8, CHRM4 PAM 11.7 and CHRM5 agonist 5.4.
CCCCn1c(Cc2ccccc2)n[nH]c1=S was read as CHRM4 antagonist 83.2*, M4 ag -0.4, CHRM5 antagonist 38.9*, CHRM5 PAM -19.2, CHRM4 PAM -27.9 and CHRM5 agonist -6.6.
Screening CC1(C(=O)Nc2cccc(NS(C)(=O)=O)c2)CCN1CCc1ccccc1 (stereo not given) returned CHRM4 antagonist -29.9, M4 ag 12.2, CHRM5 antagonist 5.3, CHRM5 PAM -3.5, CHRM4 PAM -3.8 and CHRM5 agonist -0.1.
`Cc1ccc(S(=O)(=O)N2CCN(C(=O)C3CCN(c4ncnc5sc(C)c(C)c45)CC3)CC2)c(C)c1` gave CHRM4 antagonist -4.1, M4 ag 2.5, CHRM5 antagonist 0.2, CHRM5 PAM 4.8, CHRM4 PAM 26.4* and CHRM5 agonist 3.3.
Screening Nc1ccc2ccc(O)cc2c1 returned CHRM4 antagonist 0.1, M4 ag 2.6, CHRM5 antagonist 1.1, CHRM5 PAM 5.1, CHRM4 PAM 5.6 and CHRM5 agonist 4.2.
Screening CC1(C(=O)Nc2ccc3c(c2)OCO3)CCN1Cc1csc2ccccc12 (stereo not given) returned CHRM4 antagonist 10.6, M4 ag 3.4, CHRM5 antagonist 13.0, CHRM5 PAM -19.8, CHRM4 PAM -12.3 and CHRM5 agonist -2.5.
Screening O=C(Cc1ccc(S(=O)(=O)N2CCOCC2)s1)N1CCN(S(=O)(=O)c2cccc(Cl)c2)CC1 returned CHRM4 antagonist -10.9, M4 ag 6.2, CHRM5 antagonist -10.2, CHRM5 PAM 1.4, CHRM4 PAM -5.9 and CHRM5 agonist -2.4.
`Cn1c(N)c(C(=O)CSc2nnc(Cc3cccs3)n2C2CC2)c(=O)n(C)c1=O` gave CHRM4 antagonist -13.2, M4 ag -0.3, CHRM5 antagonist -4.2, CHRM5 PAM -1.1, CHRM4 PAM 4.1 and CHRM5 agonist 1.9.
O=C(NNS(=O)(=O)c1ccc2ccccc2c1)C1CCN(Cc2ccccc2)CC1 was read as CHRM4 antagonist 41.5*, M4 ag 2.3, CHRM5 antagonist 46.4*, CHRM5 PAM -23.4, CHRM4 PAM -23.0 and CHRM5 agonist -4.2.
`Clc1nc(Cl)nc(NCCC2=CCCCC2)n1` gave CHRM4 antagonist 2.5, M4 ag 0.5, CHRM5 antagonist 14.1, CHRM5 PAM 1.2, CHRM4 PAM -18.9 and CHRM5 agonist -4.0.
`O=C(CN(CCc1ccccc1)C(=O)c1csnn1)NC1CCCC1` gave CHRM4 antagonist 6.0, M4 ag 0.0, CHRM5 antagonist 4.0, CHRM5 PAM 1.1, CHRM4 PAM -4.3 and CHRM5 agonist 1.8.
For O=C(CNC(=O)c1ccc(F)cc1)N/N=C/c1cn[nH]c1-c1ccccc1 the results were CHRM4 antagonist 1.9, M4 ag 1.0, CHRM5 antagonist -9.3, CHRM5 PAM 1.3, CHRM4 PAM 11.1 and CHRM5 agonist -0.9.
CCC1(c2ccc(F)cc2)NC(=O)N(CC(=O)NC2CCCCCC2)C1=O (stereo not given) was read as CHRM4 antagonist -3.2, M4 ag 2.2, CHRM5 antagonist 8.6, CHRM5 PAM -8.9, CHRM4 PAM 4.6 and CHRM5 agonist 5.3.
Screening CN(CC(=O)Nc1ccc(Cl)c(C(F)(F)F)c1)C(=O)c1ccc2c(c1)NC(=O)CS2 returned CHRM4 antagonist -4.3, M4 ag 2.7, CHRM5 antagonist -1.4, CHRM5 PAM 5.3, CHRM4 PAM 8.5 and CHRM5 agonist -1.4.
`CCOC(=O)N1CCC(N2C(=O)c3ccc(C(=O)NCc4ccc(F)cc4)cc3C2=O)CC1` gave CHRM4 antagonist -2.9, M4 ag 1.1, CHRM5 antagonist -0.1, CHRM5 PAM -1.9, CHRM4 PAM 2.6 and CHRM5 agonist 1.8.
`CCc1nnc(SCc2ccc(C(=O)OC)o2)n1N` gave CHRM4 antagonist -6.7, M4 ag 1.9, CHRM5 antagonist -9.9, CHRM5 PAM 19.2*, CHRM4 PAM 12.3 and CHRM5 agonist 2.4.
`COc1ccccc1NS(=O)(=O)c1cccc(NC(=O)Nc2ccc(Cl)cc2)c1` gave CHRM4 antagonist 45.9*, M4 ag 18.9, CHRM5 antagonist 65.8*, CHRM5 PAM -20.0, CHRM4 PAM -15.7 and CHRM5 agonist 6.8.
C[N+]1(CC2COC3(CCCCC3)O2)CCCC1 (stereo not given) was read as CHRM4 antagonist 4.4, M4 ag -0.4, CHRM5 antagonist 7.6, CHRM5 PAM -5.0, CHRM4 PAM -10.2 and CHRM5 agonist -7.5.
`COCCn1c(N)c(N(Cc2ccccc2)C(=O)C2=COCCO2)c(=O)[nH]c1=O` gave CHRM4 antagonist -8.1, M4 ag -0.6, CHRM5 antagonist -5.9, CHRM5 PAM -0.3, CHRM4 PAM 3.6 and CHRM5 agonist -2.5.
Cc1cc(C)cc(NC(=O)NCc2c(-c3ccccc3)noc2C)c1 was read as CHRM4 antagonist -12.3, M4 ag 1.5, CHRM5 antagonist -1.7, CHRM5 PAM 10.5, CHRM4 PAM 6.7 and CHRM5 agonist -3.3.
CCCCOC(=O)CCc1c(C)[nH]c(=O)c(C#N)c1C was read as CHRM4 antagonist -2.0, M4 ag 0.5, CHRM5 antagonist -3.2, CHRM5 PAM 7.8, CHRM4 PAM 26.1* and CHRM5 agonist -1.3.
Cc1ccc(S(=O)(=O)N2CCN(C(=O)COC(=O)/C=C/c3cccc([N+](=O)[O-])c3)CC2)c(C)c1 was read as CHRM4 antagonist -9.0, M4 ag 1.6, CHRM5 antagonist 8.9, CHRM5 PAM 0.5, CHRM4 PAM 2.4 and CHRM5 agonist -1.0.
Screening CCOc1ccccc1N1CCN(CC(=O)Nc2nccs2)CC1 returned CHRM4 antagonist -15.1, M4 ag 1.8, CHRM5 antagonist 1.4, CHRM5 PAM 2.7, CHRM4 PAM 5.7 and CHRM5 agonist 0.8.
For COc1ccc(NC(=O)COc2ccccc2Cc2ccccc2)cc1S(N)(=O)=O the results were CHRM4 antagonist 21.1, M4 ag 14.8, CHRM5 antagonist 29.9*, CHRM5 PAM -12.9, CHRM4 PAM -7.3 and CHRM5 agonist 8.9.

High-throughput results from PubChem BioAssay.
